High-throughput results: PubChem, several laboratories
An excerpt weighted towards active compounds, which were near 8.9% of everything screened.
L major viab: reduces viability of Leishmania major promastigotes; inhibition, % at 10 µM; resazurin fluorescence viability; actives 9% (n = 200,000); in the data active = inhibition above about 50%;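 also: promastigotes grown with compound for 44 hours at 28 °C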
Dynein transport: blocks dynein driven cargo transport along microtubules | z-score, hits read low | AID 1381 | actives 0.47% (n = 220,000) | 3617.4 mouse cells, GR-EGFP nuclear translocation imaging; test concentration mostly 20 µM; stimulated with dexamethasone, 1 µM; active compounds read low;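 active = plate z-score of nuclear minus cytoplasmic receptor signal below a set negative limit, without overly bright fluorescence or cell loss, cut at about -3.5 in these data, passing the limit was not always enough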;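 also: z-score of nuclear minus cytoplasmic ring GR-EGFP intensity difference per well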
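Buffer or medium: tet-free medium with charcoal-stripped serum / Also added: dexamethasone agonist, 1.0 µM final, for 30 min / Timing: induction 48 h, compound 1 h, agonist 30 min / Measured by: high-content fluorescence imaging after fixation / Read-out: nuclear-to-cytoplasmic GR-EGFP distribution per well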
b-catenin transl: alters nuclear translocation of beta-catenin in HeLa cells; actives 0.3% (n = 190,000); nuclear translocation activity, % at 5 µM; immunofluorescence imaging; AID 1665;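 active = nuclear translocation activity above 50% at 5 µM, with a well cell count of 50 or more; inconclusive = wells under 50 cells across six images, flagged as toxic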;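 also: per-cell ratio of nuclear to cytoplasmic median beta-catenin stain intensity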
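Signal – beta-catenin immunofluorescence imaging with DAPI · Test system – human HeLa cell line · Dosing – 5 µM primary single dose, 0.1% DMSO, 0.02–20 µM confirmation series · Measure – % activation, nuclear-to-cytoplasmic median beta-catenin signal ratio per cell · Incubation – 24 h compound exposure at 37°C, 5% CO2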
HSV augment: increases HSV replication in cells; HSV replication augmentation in cells, fold increase; maximum fold increase; actives 0.005% (n = 220,000); AID 1956; in the data active = maximum fold increase above about 1.5; inconclusive = no clear call, values can overlap the other calls; tested in PC3 cells
MT stabilizer: microtubule stabilizers in HeLa cells; actives 0.83% (n = 200,000); HeLa tubulin immunostaining HCS, 24 h; share of cells brighter than vehicle mean+2SD; % tubulin-high responders, % at 10 µM; AID 2205;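 active = plate Z-score above 3 for both tubulin-high and condensed-nucleus cell shares, with cell loss under 80%, at 10 µM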;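 also: anti alpha tubulin signal scored within the nucleus-defined area of each cell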
Hits are given with their value.

What do the screens show for `O=C(Cn1nnc(-c2ccccc2NC(=O)c2cccs2)n1)Nc1ccccc1`?
L major viab: inactive; Dynein transport: inactive; b-catenin transl: inactive; HSV augment: inactive; MT stabilizer: inactive

Results for CC(=O)Oc1ccc2c(c1)Oc1cc(OC(C)=O)ccc1C21OC(=O)c2ccccc21 ?
L major viab: inactive; Dynein transport: -4.7; b-catenin transl: inactive; HSV augment: inconclusive; MT stabilizer: inactive

What do the screens show for `COc1ccccc1N(C)S(=O)(=O)c1ccc(C(=O)OCC(=O)N(C(C)C)C(C)C)cc1`?
L major viab: 100; Dynein transport: inactive; b-catenin transl: inactive; HSV augment: inactive; MT stabilizer: inactive

Results for Nc1nc(Nc2cccc(F)c2)nc2ccccc12 ?
L major viab: 89; Dynein transport: inactive; b-catenin transl: inactive; HSV augment: inactive; MT stabilizer: inactive

Results for O=Nc1onc(-c2ccc([N+](=O)[O-])cc2)c1NO ?
L major viab: inactive; Dynein transport: inactive; b-catenin transl: inactive; HSV augment: inactive; MT stabilizer: inactive

How did C=CCc1c(C)nn(CC(=O)O)c1-c1ccccc1 do in these assays?
L major viab: inactive; Dynein transport: inactive; b-catenin transl: inactive; HSV augment: inactive; MT stabilizer: inactive

How did CC1=NNC(=O)C1CC(=O)N/N=C(\C)c1cccs1 (centres undefined) do in these assays?
L major viab: inactive; Dynein transport: inactive; b-catenin transl: inactive; HSV augment: inactive; MT stabilizer: inactive

What do the screens show for `COc1ccc(CCn2c(N)c(C#N)c3nc4ccccc4nc32)cc1OC`?
L major viab: 91.4; Dynein transport: inactive; HSV augment: inactive; MT stabilizer: inactive

What do the screens show for `Cc1nn(-c2ccccc2)c(C)c1NC(=O)COc1ccc(F)cc1Cl`?
L major viab: inactive; Dynein transport: inactive; HSV augment: inactive; MT stabilizer: inactive

Results for CCCc1cc(C(N)=O)c(NC(=O)c2cc(C)on2)s1 ?
L major viab: 55; Dynein transport: inactive; b-catenin transl: inactive; HSV augment: inactive; MT stabilizer: inactive

Results for CCOc1cc(/C=C(\C#N)c2[nH]nc(N)c2C#N)ccc1O ?
L major viab: 67.2; Dynein transport: inactive; HSV augment: inactive; MT stabilizer: inactive

Results for Cc1nc(NCc2ccco2)nc2c1C(=O)CC(C)C2 (centres undefined) ?
L major viab: inactive; Dynein transport: inactive; HSV augment: inactive; MT stabilizer: inactive

What do the screens show for `CCOc1ccc(CN2CCNC(=O)C2CC(=O)OC)cc1` (centres undefined)?
L major viab: inactive; Dynein transport: inactive; HSV augment: inactive; MT stabilizer: inactive

What do the screens show for `COc1ccc(S(=O)(=O)NN=C2CCCC2)cc1`?
L major viab: inactive; Dynein transport: inactive; b-catenin transl: inactive; HSV augment: inactive; MT stabilizer: inactive

Results for O=C(Nc1cc(Sc2nc3ccccc3s2)cc([N+](=O)[O-])c1)c1ccccc1 ?
L major viab: 100; Dynein transport: inactive; b-catenin transl: inactive; HSV augment: inactive; MT stabilizer: inactive

Results for COc1ccc(C2=CC(=O)OC(C)(c3ccccc3)O2)cc1 (centres undefined) ?
L major viab: inactive; Dynein transport: inactive; b-catenin transl: 51.4; HSV augment: inactive; MT stabilizer: 9.8

Results for CCOC(=O)C1=C(C)NC(=O)NC1c1ccc(-c2ccc(Cl)cc2)o1 (centres undefined) ?
L major viab: inactive; Dynein transport: inactive; b-catenin transl: inactive; HSV augment: inactive; MT stabilizer: inactive

Results for CN(C)c1nc(NCc2ccccc2)nc(N/N=C/c2cccc(Br)c2)n1 ?
L major viab: 52; Dynein transport: inactive; b-catenin transl: inactive; HSV augment: inactive; MT stabilizer: inactive

Results for COc1ccc2c(Cl)c(C(=O)NCCCn3ccnc3)sc2c1 ?
L major viab: 100.5; Dynein transport: inactive; b-catenin transl: inactive; HSV augment: inactive; MT stabilizer: inactive

What do the screens show for `Cc1cc(C(=O)NCCN2CCN(c3cccc(Cl)c3)CC2)n(-c2ccccc2)n1`?
L major viab: inactive; Dynein transport: inactive; b-catenin transl: 59; HSV augment: inactive; MT stabilizer: inactive

How did COc1ccc(CC2(CO)CCN(Cc3ccc(NC(C)=O)cc3)CC2)cc1 do in these assays?
L major viab: inactive; Dynein transport: inactive; b-catenin transl: inactive; HSV augment: inactive; MT stabilizer: inactive

How did Cc1ccc(C)c(Sc2ccc(NC(=O)CCl)cc2)c1 do in these assays?
L major viab: 100; Dynein transport: -4.2; b-catenin transl: inactive; HSV augment: inactive; MT stabilizer: inactive

Results for Cc1nccc2[nH]c(=O)c(C(=O)NC3CCCCC3C)cc12 (centres undefined) ?
L major viab: 99; Dynein transport: inactive; b-catenin transl: inactive; HSV augment: inactive; MT stabilizer: inactive

Results for CCOc1ccc(-c2csc(NC(=O)C3CCCO3)n2)cc1 (centres undefined) ?
L major viab: inactive; Dynein transport: inactive; b-catenin transl: inactive; HSV augment: inactive; MT stabilizer: inactive

What do the screens show for `CN(C)S(=O)(=O)c1cccc(NC(=O)COc2nc3ccccc3nc2N2CCOCC2)c1`?
L major viab: 56; Dynein transport: inactive; b-catenin transl: inactive; HSV augment: inactive; MT stabilizer: inactive

What do the screens show for `CCNc1ccc(C(=O)OCC(=O)c2cc(C)n(Cc3ccc4c(c3)OCO4)c2C)cc1[N+](=O)[O-]`?
L major viab: 67; Dynein transport: inactive; b-catenin transl: inactive; HSV augment: inactive; MT stabilizer: inactive

How did Cc1ccc(CN2CCN(Cc3ccccn3)CC2CCO)cc1 (centres undefined) do in these assays?
L major viab: inactive; Dynein transport: inactive; b-catenin transl: inactive; HSV augment: inactive; MT stabilizer: inactive

Results for CCN(CC)c1ccc(/C=C(/C#N)C(=O)NCc2ccccc2)o1 ?
L major viab: inactive; Dynein transport: inactive; b-catenin transl: inactive; HSV augment: inconclusive; MT stabilizer: inactive

What do the screens show for `C=CCN(CC=C)Cc1ccc(C(=O)OC)o1`?
L major viab: inactive; Dynein transport: inactive; b-catenin transl: inactive; HSV augment: inactive; MT stabilizer: inactive

What do the screens show for `CCCOC(=O)/C(=C\c1ccc([N+](=O)[O-])o1)NC(=O)c1ccccc1`?
L major viab: 96; Dynein transport: inactive; b-catenin transl: inactive; HSV augment: inactive; MT stabilizer: inactive

Results for COC(=O)c1cn(CCOc2ccccc2OC)c2ccccc12 ?
L major viab: inactive; Dynein transport: inactive; HSV augment: inactive; MT stabilizer: inactive

How did CCc1ccc(-c2cc(N)n(-c3ccccc3)n2)cc1 do in these assays?
L major viab: inactive; Dynein transport: inactive; b-catenin transl: inactive; HSV augment: inactive; MT stabilizer: inactive

What do the screens show for `O=C(CSc1nnc(-c2cccnc2)n1Cc1ccco1)c1ccc(Br)cc1`?
L major viab: inactive; Dynein transport: inactive; b-catenin transl: inactive; HSV augment: inactive; MT stabilizer: inactive
